This is an account of results in ChEMBL document CHEMBL3861974, “Discovery of a Selective Aurora A Kinase Inhibitor by Virtual Screening” (J Med Chem, 2016).

The target of assay [1] is T1, Aurora kinase A (Homo sapiens, UniProt O14965).
T1 sequence (O14965 whole entry): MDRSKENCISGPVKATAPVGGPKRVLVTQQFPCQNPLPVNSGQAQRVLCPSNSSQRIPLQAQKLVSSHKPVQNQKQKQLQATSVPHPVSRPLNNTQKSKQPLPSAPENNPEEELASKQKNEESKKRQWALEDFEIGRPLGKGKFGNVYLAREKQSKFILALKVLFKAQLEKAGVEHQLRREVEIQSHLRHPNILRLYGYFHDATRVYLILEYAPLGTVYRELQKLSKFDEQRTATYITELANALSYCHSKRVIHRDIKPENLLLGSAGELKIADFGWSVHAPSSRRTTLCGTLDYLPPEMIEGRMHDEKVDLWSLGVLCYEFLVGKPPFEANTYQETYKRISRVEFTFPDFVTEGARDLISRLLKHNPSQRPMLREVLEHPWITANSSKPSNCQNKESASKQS
Kind of assay: Binding affinity to human Aurora A kinase expressed in Escherichia coli BL21 cells incubated for 1 hr by active site directed binding competition assay. In outline:
(§1)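 Kinome scan of 456 kinases using an active-site-directed binding competition assay, followed by determination of binding affinities (Kd). Aurora B in this scan was free enzyme without INCENP.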

The target of assay [2] is Aurora kinase B (Homo sapiens, UniProt Q96GD4). In words: Binding affinity to human Aurora B kinase expressed in Escherichia coli BL21 cells incubated for 1 hr by active site directed binding competition assay. In short, it runs like this: as §1
Sequence of Aurora kinase B (Q96GD4 whole entry): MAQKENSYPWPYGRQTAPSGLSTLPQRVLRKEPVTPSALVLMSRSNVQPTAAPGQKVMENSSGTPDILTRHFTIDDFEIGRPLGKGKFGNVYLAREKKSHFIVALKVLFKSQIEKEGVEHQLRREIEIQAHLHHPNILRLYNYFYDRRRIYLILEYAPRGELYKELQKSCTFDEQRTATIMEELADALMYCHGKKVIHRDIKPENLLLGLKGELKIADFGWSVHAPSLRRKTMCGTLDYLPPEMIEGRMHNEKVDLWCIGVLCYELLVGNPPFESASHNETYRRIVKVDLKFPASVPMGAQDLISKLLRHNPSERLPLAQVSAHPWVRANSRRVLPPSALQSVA
Assay [3] concerns the target Death-associated protein kinase 2 (Homo sapiens, UniProt Q9UIK4). Kind of assay: Binding affinity to human DAPK2 expressed in Escherichia coli BL21 cells incubated for 1 hr by active site directed binding competition assay. In outline: as §1
For assay [4], the target named is T2, Mitogen-activated protein kinase kinase kinase 19 (Homo sapiens, UniProt Q56UN5).
T2 sequence (Q56UN5 whole entry): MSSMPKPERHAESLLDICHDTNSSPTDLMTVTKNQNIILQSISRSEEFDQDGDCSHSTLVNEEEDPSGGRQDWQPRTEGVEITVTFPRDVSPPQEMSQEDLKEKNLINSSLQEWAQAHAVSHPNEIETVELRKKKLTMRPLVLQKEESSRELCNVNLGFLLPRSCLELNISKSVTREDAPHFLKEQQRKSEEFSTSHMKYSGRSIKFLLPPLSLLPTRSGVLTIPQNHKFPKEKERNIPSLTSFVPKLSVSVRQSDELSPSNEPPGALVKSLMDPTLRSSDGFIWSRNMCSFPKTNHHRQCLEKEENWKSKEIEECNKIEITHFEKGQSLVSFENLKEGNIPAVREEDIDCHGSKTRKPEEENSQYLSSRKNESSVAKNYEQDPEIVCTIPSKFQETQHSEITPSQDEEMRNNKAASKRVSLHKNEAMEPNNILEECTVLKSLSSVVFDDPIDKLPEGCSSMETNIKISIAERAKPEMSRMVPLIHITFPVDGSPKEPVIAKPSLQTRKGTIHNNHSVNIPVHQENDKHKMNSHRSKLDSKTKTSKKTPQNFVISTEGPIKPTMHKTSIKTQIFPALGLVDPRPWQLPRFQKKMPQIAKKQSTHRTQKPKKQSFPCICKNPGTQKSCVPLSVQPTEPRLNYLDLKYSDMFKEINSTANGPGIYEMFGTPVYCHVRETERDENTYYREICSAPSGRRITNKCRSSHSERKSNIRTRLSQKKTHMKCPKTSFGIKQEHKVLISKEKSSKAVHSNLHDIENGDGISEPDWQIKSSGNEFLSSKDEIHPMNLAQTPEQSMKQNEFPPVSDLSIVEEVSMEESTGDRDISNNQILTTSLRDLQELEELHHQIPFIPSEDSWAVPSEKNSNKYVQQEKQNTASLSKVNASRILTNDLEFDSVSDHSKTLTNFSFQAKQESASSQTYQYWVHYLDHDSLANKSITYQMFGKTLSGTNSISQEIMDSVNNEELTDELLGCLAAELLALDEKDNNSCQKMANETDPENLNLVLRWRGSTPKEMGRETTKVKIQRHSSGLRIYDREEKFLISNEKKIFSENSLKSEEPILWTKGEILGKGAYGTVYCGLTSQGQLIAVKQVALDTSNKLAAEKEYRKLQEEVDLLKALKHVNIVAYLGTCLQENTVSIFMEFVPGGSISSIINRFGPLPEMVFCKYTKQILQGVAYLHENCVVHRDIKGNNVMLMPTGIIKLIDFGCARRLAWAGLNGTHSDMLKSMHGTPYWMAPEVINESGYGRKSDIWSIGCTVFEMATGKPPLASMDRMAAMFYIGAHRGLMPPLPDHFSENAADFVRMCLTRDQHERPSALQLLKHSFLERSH
In words: Binding affinity to human YSK4 expressed in Escherichia coli BL21 cells incubated for 1 hr by active site directed binding competition assay. In outline:
as §1

In assay [5] the target is Phosphatidylinositol 4,5-bisphosphate 3-kinase catalytic subunit gamma isoform (Homo sapiens, UniProt P48736). In words: Binding affinity to human PIK3CG expressed in Escherichia coli BL21 cells incubated for 1 hr by active site directed binding competition assay. In short, it runs like this: as §1
Sequence of Phosphatidylinositol 4,5-bisphosphate 3-kinase catalytic subunit gamma isoform (P48736 whole entry, canonical isoform): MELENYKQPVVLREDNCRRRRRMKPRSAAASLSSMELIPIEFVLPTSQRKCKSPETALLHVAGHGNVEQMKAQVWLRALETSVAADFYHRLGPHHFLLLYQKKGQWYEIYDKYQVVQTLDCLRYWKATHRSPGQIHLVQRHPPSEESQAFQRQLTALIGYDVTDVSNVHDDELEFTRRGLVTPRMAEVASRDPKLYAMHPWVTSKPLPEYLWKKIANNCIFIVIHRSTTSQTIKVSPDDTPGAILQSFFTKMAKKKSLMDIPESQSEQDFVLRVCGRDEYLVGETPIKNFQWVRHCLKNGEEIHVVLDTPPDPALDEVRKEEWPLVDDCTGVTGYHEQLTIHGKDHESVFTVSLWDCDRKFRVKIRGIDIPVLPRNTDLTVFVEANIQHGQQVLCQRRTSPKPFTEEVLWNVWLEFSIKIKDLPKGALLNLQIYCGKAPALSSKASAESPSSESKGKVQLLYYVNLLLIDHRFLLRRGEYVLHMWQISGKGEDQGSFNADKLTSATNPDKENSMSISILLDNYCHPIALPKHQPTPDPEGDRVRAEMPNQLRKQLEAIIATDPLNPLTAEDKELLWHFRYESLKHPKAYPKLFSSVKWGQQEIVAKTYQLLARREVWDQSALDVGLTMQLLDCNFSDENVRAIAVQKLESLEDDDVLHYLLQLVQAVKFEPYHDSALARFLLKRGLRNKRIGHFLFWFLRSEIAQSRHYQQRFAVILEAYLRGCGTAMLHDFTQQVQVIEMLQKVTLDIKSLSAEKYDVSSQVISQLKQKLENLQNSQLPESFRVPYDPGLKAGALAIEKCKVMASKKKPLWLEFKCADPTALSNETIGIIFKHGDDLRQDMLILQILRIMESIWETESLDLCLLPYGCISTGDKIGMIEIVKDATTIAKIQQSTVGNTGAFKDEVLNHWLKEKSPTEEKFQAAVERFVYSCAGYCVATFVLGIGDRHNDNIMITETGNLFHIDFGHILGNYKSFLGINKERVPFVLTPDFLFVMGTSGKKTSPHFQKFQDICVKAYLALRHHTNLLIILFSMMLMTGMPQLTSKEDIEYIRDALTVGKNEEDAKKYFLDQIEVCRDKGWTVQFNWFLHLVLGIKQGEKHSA
The target of assay [6] is T3, Phosphatidylinositol 5-phosphate 4-kinase type-2 gamma (Homo sapiens, UniProt Q8TBX8).
T3 sequence (Q8TBX8 whole entry): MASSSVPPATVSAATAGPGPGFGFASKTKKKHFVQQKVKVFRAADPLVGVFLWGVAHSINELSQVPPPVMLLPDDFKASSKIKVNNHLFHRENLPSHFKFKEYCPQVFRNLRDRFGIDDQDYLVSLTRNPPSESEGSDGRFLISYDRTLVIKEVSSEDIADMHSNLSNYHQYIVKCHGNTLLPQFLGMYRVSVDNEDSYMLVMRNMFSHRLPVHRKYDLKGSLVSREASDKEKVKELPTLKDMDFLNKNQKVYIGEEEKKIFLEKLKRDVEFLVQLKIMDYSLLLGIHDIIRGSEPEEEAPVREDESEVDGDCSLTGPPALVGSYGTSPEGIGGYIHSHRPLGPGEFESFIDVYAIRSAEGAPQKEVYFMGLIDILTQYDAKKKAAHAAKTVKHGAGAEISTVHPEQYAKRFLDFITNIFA
Kind of assay: Binding affinity to human PIP5K2C expressed in Escherichia coli BL21 cells incubated for 1 hr by active site directed binding competition assay. In short, it runs like this: as §1

Assay [7] addresses Macrophage colony-stimulating factor 1 receptor (Homo sapiens, UniProt P07333). Kind of assay: Binding affinity to auto-inhibited human CSF1R expressed in Escherichia coli BL21 cells incubated for 1 hr by active site directed binding competition assay. In short, it runs like this:
as §1

Assay [8] has as its target T4, Aurora kinase A (Homo sapiens) (UniProt O14965).
T4 sequence (whole entry): T1 sequence (O14965 whole entry)
In words: Inhibition of Aurora A kinase localization at spindle microtubules in human HeLa Kyoto cells at 10 uM incubated for 20 hrs. It is filed as cell-based. In short, it runs like this: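 HeLa Kyoto cells were treated overnight, then immunostained for Aurora A and TPX2 with DNA counterstain. Aurora A at spindle microtubules versus centrosomes was assessed by fluorescence imaging.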

In assay [9] the target is T4, Aurora kinase A (Homo sapiens). Kind of assay: Inhibition of Aurora A kinase in human HeLa Kyoto cells assessed as induction of defective chromosome alignment during metaphase at 10 uM incubated for 20 hrs. It is filed as cell-based. In short, it runs like this: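 HeLa Kyoto cells were treated overnight and stained for pThr288 Aurora A, α-tubulin and DNA. Cells with chromosomes not aligned on the metaphase plate were scored. Experiment repeated twice, SD. Rescue variant: cells transfected with GFP-Aurora A wild-type, Arg137Ala or Trp277Ala before treatment; only highest expressers analysed, ≥100 cells per condition.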

The source made the active and inactive calls. No cut-off for these calls is given here.

Sequence of Death-associated protein kinase 2 (Q9UIK4 whole entry): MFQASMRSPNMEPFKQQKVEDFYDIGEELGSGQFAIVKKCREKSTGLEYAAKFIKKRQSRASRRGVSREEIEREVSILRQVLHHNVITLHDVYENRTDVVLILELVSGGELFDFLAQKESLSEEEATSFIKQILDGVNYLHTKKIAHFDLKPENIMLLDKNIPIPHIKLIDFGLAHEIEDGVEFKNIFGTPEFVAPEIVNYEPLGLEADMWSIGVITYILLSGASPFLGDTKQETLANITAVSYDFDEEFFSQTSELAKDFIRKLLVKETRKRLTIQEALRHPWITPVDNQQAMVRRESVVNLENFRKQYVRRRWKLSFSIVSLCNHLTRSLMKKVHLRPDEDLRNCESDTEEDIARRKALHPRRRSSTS
Sequence of Macrophage colony-stimulating factor 1 receptor (P07333 whole entry): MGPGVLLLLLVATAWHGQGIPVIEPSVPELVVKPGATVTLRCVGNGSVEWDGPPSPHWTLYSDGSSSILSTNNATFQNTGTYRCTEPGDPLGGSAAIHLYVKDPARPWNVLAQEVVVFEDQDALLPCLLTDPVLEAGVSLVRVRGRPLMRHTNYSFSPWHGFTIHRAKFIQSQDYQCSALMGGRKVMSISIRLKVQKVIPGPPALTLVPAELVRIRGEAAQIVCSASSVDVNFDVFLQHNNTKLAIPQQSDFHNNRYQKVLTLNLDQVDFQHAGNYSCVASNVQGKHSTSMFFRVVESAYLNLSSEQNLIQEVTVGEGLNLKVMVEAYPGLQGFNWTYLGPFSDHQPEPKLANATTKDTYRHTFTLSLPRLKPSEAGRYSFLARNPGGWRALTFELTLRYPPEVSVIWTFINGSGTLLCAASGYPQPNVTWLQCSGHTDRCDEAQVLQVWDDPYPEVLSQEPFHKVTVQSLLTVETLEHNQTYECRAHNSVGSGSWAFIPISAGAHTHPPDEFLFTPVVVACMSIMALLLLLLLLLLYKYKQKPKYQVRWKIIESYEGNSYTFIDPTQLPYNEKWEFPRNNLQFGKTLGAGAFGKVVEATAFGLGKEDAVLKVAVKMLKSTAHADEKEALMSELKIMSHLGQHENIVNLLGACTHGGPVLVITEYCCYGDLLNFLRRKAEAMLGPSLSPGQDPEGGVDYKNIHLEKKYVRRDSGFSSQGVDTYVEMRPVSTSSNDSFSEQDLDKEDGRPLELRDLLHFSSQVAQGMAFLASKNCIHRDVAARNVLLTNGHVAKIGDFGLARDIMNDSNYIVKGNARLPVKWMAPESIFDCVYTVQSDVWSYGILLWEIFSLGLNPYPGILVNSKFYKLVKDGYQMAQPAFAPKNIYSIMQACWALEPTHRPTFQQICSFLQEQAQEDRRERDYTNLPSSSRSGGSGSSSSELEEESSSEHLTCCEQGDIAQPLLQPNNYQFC

As a reminder, the Kd is a measure of binding affinity in units of concentration. A lower Kd goes with higher affinity. In the case of `CCc1ccc(/N=C2\S/C(=C\c3ccnc(Nc4ccc(C(=O)O)cn4)c3)C(=O)N2C)cc1`, the Kd is 5 nM in assay [1]; 10.1 nM in assay [2]; 450 nM in [3]; 2900 nM in [4]; 1500 nM in assay [5]; 480 nM in assay [6]. This molecule registered a Kd in assay [7] of 120 nM. For the same molecule, the inhibition result in [8] and in assay [9] was “Active” in each case.
